Reference: ChEMBL document CHEMBL3822413, “Design, synthesis, and evaluation of water-soluble morpholino-decorated paclitaxel prodrugs with remarkably decreased toxicity” (Bioorg Med Chem Lett, 2016)
Values after ≈ are worked out from the molar mass of the structure shown. Active and inactive are the calls of the source. The calls are words filed in the database; no cut-off is given here.

Columns and labels:
[1] = Aqueous solubility of the compound; format: physicochemical
[2] = Ratio of aqueous solubility of compound to aqueous solubility of paclitaxel; format: physicochemical; conditions: buffer
[3] = Chemical stability of the compound assessed as paclitaxel release in presence of FBS measured after 4 hrs by HPLC analysis; format: physicochemical; conditions: cattle
Outline: (§1)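 Compound solution added to fetal bovine serum (400 µl into 3600 µl) and incubated at 37 °C. At set time points, 100 µl aliquots were quenched with 300 µl acetonitrile and centrifuged 5 min at 10,000 rpm. Supernatant analysed by HPLC for intact prodrug and released paclitaxel.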

[4] = test system: MCF7; test: Cytotoxicity against human MCF7 cells assessed as cell viability measured after 48 hrs by MTS assay; format: functional, cell-based; conditions: MCF7, 48 h
Outline: (§2)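 MCF-7 and HeLa cells seeded at 4×10^3 cells/well 24 h before treatment, then exposed to compounds for 48 h or 72 h. Viability measured by MTS assay and IC50 derived; top concentration tested 1 µM.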

[5] = test system: MCF7; test: Cytotoxicity against human MCF7 cells assessed as cell viability measured after 72 hrs by MTS assay; format: functional, cell-based; conditions: MCF7, 72 h; outline: as §2
[6] = test system: HeLa; test: Cytotoxicity against human HeLa cells assessed as cell viability measured after 48 hrs by MTS assay; format: functional, cell-based; outline: as §2
[7] = test system: HeLa; test: Cytotoxicity against human HeLa cells assessed as cell viability measured after 72 hrs by MTS assay; format: functional, cell-based; outline: as §2
[8] = test system: MCF7; test: Cytotoxicity against human MCF7 cells at 1 uM by MTS assay; format: functional, cell-based; outline: as §2
[9] = test system: HeLa; test: Cytotoxicity against human HeLa cells at 1 uM by MTS assay; format: functional, cell-based; outline: as §2
[10] = Chemical stability of the compound assessed as compound degradation in presence of FBS measured after 4 hrs by HPLC analysis; format: physicochemical; conditions: cattle; outline: as §1
[11] = test system: CCRF S-180; test: Antitumor activity against mouse S180 cells allografted in mouse assessed as tumor weight at 25 mg/kg, iv administered 4 time a day post 24 hrs of tumor implantation measured after 10 days (reference value: 7.35g); format: functional
[12] = test system: Mus musculus; test: Acute toxicity in mouse allografted with mouse S180 cells at 60 mg/kg, iv administered 4 times per day post 24 hrs of tumor implantation measured after 24 hrs; format: organism-based, CCRF S-180; conditions: in vivo
[13] = test system: CCRF S-180; test: Antitumor activity against mouse S180 cells allografted in mouse assessed as tumor growth inhibition at 25 mg/kg, iv administered 4 time a day post 24 hrs of tumor implantation measured after 10 days; format: functional; conditions: CCRF S-180, iv, read-out: TGI
[14] = test system: Mus musculus; test: Toxicity in mouse allografted with mouse S180 cells assessed as change in body weight at 25 mg/kg, iv administered 4 time a day post 24 hrs of tumor implantation measured after 10 days (reference value: -2.8%); format: organism-based, CCRF S-180; conditions: in vivo, 240 h
[15] = Toxicity in mouse; format: organism-based; conditions: in vivo
[16] = Chemical stability of the compound assessed as paclitaxel release in presence of FBS measured after 5 hrs by HPLC analysis; format: physicochemical; conditions: cattle; outline: as §1
[17] = test system: Mus musculus; test: Acute toxicity in mouse allografted with mouse S180 cells assessed as mouse survival at 90 mg/kg, iv administered 4 times per day post 24 hrs of tumor implantation; format: organism-based, CCRF S-180; conditions: in vivo
[18] = test system: Mus musculus; test: Toxicity in mouse allografted with mouse S180 cells assessed as mortality at 25 mg/kg, iv administered 4 time a day post 24 hrs of tumor implantation; format: organism-based, CCRF S-180; conditions: in vivo
Outline: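 S-180 cells were implanted subcutaneously in mice, 8 per group. Starting 24 h later, dosing was iv every other day for 4 doses, with dose expressed as paclitaxel-equivalent. Prodrug vehicle was 5% glucose. Paclitaxel was given in cremophor/ethanol (50%/50%) diluted 10-fold with 5% glucose. Vehicle controls received 5% glucose. Deaths were counted up to day 10.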

[19] = Metabolic stability in mouse plasma assessed as compound degradation at 37 degC measured after 10 hrs; format: ADME, cell-free; conditions: read-out: Drug degradation
Outline: (§3)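 Compound incubated in mouse plasma at 37 °C for up to 48 h. Remaining compound and released paclitaxel measured at intervals, expressed as detected concentration divided by total concentration. In a separate incubation, 10 mM dithiothreitol was added.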

[20] = test system: Plasma; test: Metabolic stability in mouse plasma assessed as paclitaxel release at 37 degC in presence of dithiotheitol measured after 10 min; format: ADME, cell-free; outline: as §3

## CC(=O)O[C@H]1C(=O)[C@@]2(C)[C@H]([C@H](OC(=O)c3ccccc3)[C@]3(O)C[C@H](OC(=O)[C@H](OC(=O)NCCN4CCOCC4)[C@@H](NC(=O)c4ccccc4)c4ccccc4)C(C)=C1C3(C)C)[C@]1(OC(C)=O)CO[C@@H]1C[C@@H]2O
[1]
  solubility: 500 µg/mL (≈ 495 µM)
[2]
  Ratio: 2000
[3]
  Drug metabolism: metabolite_notdetected
[4]
  IC50: > 1000 nM
[5]
  IC50: > 1000 nM
[6]
  IC50: > 1000 nM
[7]
  IC50: > 1000 nM
[8]
  Activity: inactive
[9]
  Activity: inactive
[10]
  Stability: Unstable

## CC(=O)O[C@H]1C(=O)[C@@]2(C)[C@H]([C@H](OC(=O)c3ccccc3)[C@]3(O)C[C@H](OC(=O)[C@H](O)[C@@H](NC(=O)c4ccccc4)c4ccccc4)C(C)=C1C3(C)C)[C@]1(OC(C)=O)CO[C@@H]1C[C@@H]2O [PACLITAXEL]
[11]
  Activity: 3.34 g
[4]
  IC50: 3.1 nM
[5]
  IC50: 1.25 nM
[6]
  IC50: 23.3 nM
[7]
  IC50: 12.6 nM
[12]
  Activity: Toxic
[13]
  inhibition in vivo at 25 mg/kg: 56%
[14]
  Activity: -28.1%
[15]
  MTD: 30 mg/kg

## CC(=O)O[C@H]1C(=O)[C@@]2(C)[C@H]([C@H](OC(=O)c3ccccc3)[C@]3(O)C[C@H](OC(=O)[C@H](OC(=O)CCC(=O)NCCN4CCOCC4)[C@@H](NC(=O)c4ccccc4)c4ccccc4)C(C)=C1C3(C)C)[C@]1(OC(C)=O)CO[C@@H]1C[C@@H]2O
[1]
  solubility: 500 µg/mL (≈ 469 µM)
[2]
  Ratio: 2000
[16]
  Drug metabolism: metabolite_detected
[4]
  IC50: 4.23 nM
[5]
  IC50: 0.74 nM
[6]
  IC50: 19.8 nM
[7]
  IC50: 14.6 nM

## CC(=O)O[C@H]1C(=O)[C@@]2(C)[C@H]([C@H](OC(=O)c3ccccc3)[C@]3(O)C[C@H](OC(=O)[C@H](OC(=O)CN4CCOCC4)[C@@H](NC(=O)c4ccccc4)c4ccccc4)C(C)=C1C3(C)C)[C@]1(OC(C)=O)CO[C@@H]1C[C@@H]2O
[1]
  solubility: 100 µg/mL (≈ 102 µM)
[2]
  Ratio: 400
[4]
  IC50: 12 nM
[5]
  IC50: 3.49 nM
[6]
  IC50: 49.2 nM
[7]
  IC50: 22.9 nM

## CC(=O)O[C@H]1C(=O)[C@@]2(C)[C@H]([C@H](OC(=O)c3ccccc3)[C@]3(O)C[C@H](OC(=O)[C@H](OC(=O)OCCSSCC(=O)N[C@H](CC(=O)NCCN4CCOCC4)C(=O)NCCN4CCOCC4)[C@@H](NC(=O)c4ccccc4)c4ccccc4)C(C)=C1C3(C)C)[C@]1(OC(C)=O)CO[C@@H]1C[C@@H]2O
[11]
  Activity: 3.43 g
[1]
  solubility: 5000 µg/mL (≈ 3600 µM)
[2]
  Ratio: 20000
[4]
  IC50: 7.45 nM
[5]
  IC50: 4.07 nM
[6]
  IC50: 20.6 nM
[7]
  IC50: 14 nM
[17]
  Survival: 1 weeks
[13]
  inhibition in vivo at 25 mg/kg: 54%
[14]
  Activity: -16.1%
[18]
  Activity: Non-toxic
[19]
  metabolised at 10 h: 100%
[20]
  Drug metabolism: metabolite_detected
